The values below come from ChEMBL document CHEMBL4261484, “Design, synthesis and anticonvulsant-analgesic activity of new N-[(phenoxy)alkyl]- and N-[(phenoxy)ethoxyethyl]aminoalkanols” (Medchemcomm, 2017).

Data set [1] deals with Mus musculus. The experiment in a line: Neurotoxicity in mouse assessed as motor impairment at 100 mg/kg, ip measured for one min by rotarod test. The data set is classed as toxicity, organism-based. Particulars: in vivo, 1 min. An outline of the steps:
(§1)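 Mice trained on an accelerating rotarod, then tested at least 24 h later after ip pretreatment, on a rod turning at 10 rpm. Neurotoxicity was scored as failure to stay on the rod for one minute. Read-out is mice impaired over mice tested.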
On the technique in general: Falling from the rotarod earlier than controls is read as motor impairment.

Data set [2] relates to Mus musculus. The experiment in a line: Toxicity in mouse at 30 mg/kg, ip measured during maximal electroshock seizure test. The class given is organism-based. To be noted: in vivo. Background: In the maximal electroshock model the usual endpoint is tonic extension of the hind limbs.
The subject of data set [3] is Mus musculus. The data set can be described thus: Anticonvulsant activity in mouse assessed as protection against maximal electroshock-induced seizures at 30 mg/kg, ip. The data set is classed as functional, organism-based. Put shortly:
(§2)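 Mice dosed ip; maximal seizures induced by auricular electroshock (25 mA, 500 V, 50 Hz, 0.2 s). Endpoint: hind-limb tonic extension; animals without it scored protected. Read-out is number protected over number tested.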

Data set [4] has as its system Mus musculus. The experiment in a line: Toxicity in mouse at 100 mg/kg, ip measured during maximal electroshock seizure test. The class given is organism-based. To be noted: in vivo.
Data set [5] deals with Mus musculus. The data set can be described thus: Neurotoxicity in mouse assessed as motor impairment at 30 mg/kg, ip measured for one min by rotarod test. The data set is classed as toxicity, organism-based. Particulars: in vivo, 1 min. An outline of the steps: as §1
The test system of data set [6] is Mus musculus. The data set can be described thus: Anticonvulsant activity in mouse assessed as protection against maximal electroshock-induced seizures at 100 mg/kg, ip. The class given is functional, organism-based. Put shortly:
as §2

For data set [7], the system named is Mus musculus. The experiment in a line: Anticonvulsant activity in mouse assessed as protection against maximal electroshock-induced seizures at 60 mg/kg, ip. The class given is functional, organism-based. Put shortly:
as §2

For data set [8], the system named is Mus musculus. The data set can be described thus: Anticonvulsant activity in ip dosed mouse assessed as protection against maximal electroshock-induced seizures. The class given is functional. Put shortly:
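Mice were dosed ip. Maximal seizures were induced by auricular electrodes (25 mA, 500 V, 50 Hz, 0.2 s). Absence of hind-limb tonic extension counted as protection. […] Motor impairment was scored on a 10 rpm rotarod, giving TD50 the same way.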

The nature of data set [9]: Protection index, ratio of TD50 for neurotoxicity in ip dosed mouse by rotarod test to ED50 for anticonvulsant activity in mouse by maximal electroshock seizure test. Particulars: in vivo, read-out: Ratio TD50/ED50. The data set is classed as toxicity, organism-based.
Data set [10] in a line: Neurotoxicity in ip dosed mouse assessed as motor impairment measured for one min by rotarod test. The data set is classed as toxicity, organism-based. Particulars: in vivo. An outline of the steps:
as §1

Data set [11] has as its system Mus musculus. The experiment in a line: Toxicity in mouse at 15 mg/kg, ip measured during maximal electroshock seizure test. Particulars: in vivo. The data set is classed as organism-based.
The subject of data set [12] is Mus musculus. The experiment in a line: Anticonvulsant activity in mouse assessed as protection against maximal electroshock-induced seizures at 20 mg/kg, ip. The data set is classed as functional, organism-based. Put shortly: as §2
Data set [13] deals with Mus musculus. The data set can be described thus: Toxicity in mouse at 20 mg/kg, ip measured during maximal electroshock seizure test. The data set is classed as organism-based. Particulars: in vivo.
Data set [14] has as its system Mus musculus. The data set can be described thus: Toxicity in mouse at 10 mg/kg, ip measured during maximal electroshock seizure test. The class given is organism-based. To be noted: in vivo.
Data set [15] concerns Mus musculus. The experiment in a line: Toxicity in mouse at 25 mg/kg, ip measured during maximal electroshock seizure test. The class given is organism-based. Particulars: in vivo.

Structures are written as SMILES. Calls of active or inactive are those of the source. The rule behind the calls is not given here.

On to `Cc1cccc(Cl)c1OCCCCN[C@@H](C)CO`, for which the Activity entry in the data set on Mus musculus [1] was “Toxic”.

With `Cc1ccc(Cl)c(OCCCCN[C@H](C)CO)c1`, the Activity entry in the data set on Mus musculus [2] is reported as “Non-Toxic”; with Mus musculus [4], “Non-Toxic”; in the data set with Mus musculus [1] it was “Toxic”; in the data set on Mus musculus [5], “Non-Toxic”. Also, the result with Mus musculus [3] was inactive. Further, the outcome with Mus musculus [6] was Active.

As for `CC[C@@H](CO)NCCCCOc1cc(C)ccc1Cl`, the figures for the Activity entry in the data set on Mus musculus [2], with Mus musculus [4] and in the data set on Mus musculus [1] were “Non-Toxic”, “Non-Toxic” and “Toxic”, respectively. Also, in the data set with Mus musculus [3], the result was inactive. Besides, the outcome in the data set with Mus musculus [6] was Active.

On to `Cc1cccc(C)c1OCCCCN[C@H]1CC[C@H](O)CC1`, for which the Activity result in the data set on Mus musculus [4] is given as “Toxic”. In addition, the outcome in the data set on Mus musculus [7] was inactive.

For `Cc1cccc(Cl)c1OCCOCCNC[C@H](O)c1ccccc1`, the Activity entry with Mus musculus [1] was “Toxic”.

Consider `Cc1ccc(Cl)c(OCCN[C@H]2CC[C@H](O)CC2)c1`, for which, in the data set with Mus musculus [1], the Activity result is “Toxic”.

As for `Cc1ccc(Cl)c(OCCOCCN2CCC(O)CC2)c1`, the result with Mus musculus [3] was inactive. Moreover, the Activity entry in the data set on Mus musculus [4] and in the data set with Mus musculus [5] was “Non-Toxic” each time. Besides, the result in the data set with Mus musculus [6] was Active.

In the case of `CC[C@H](CO)NCCCCOc1cc(C)ccc1Cl`, the Activity result in the data set with Mus musculus [2] was “Non-Toxic”; in the data set with Mus musculus [4] it was “Non-Toxic”; in the data set on Mus musculus [1], “Toxic”; in the data set with Mus musculus [5], “Non-Toxic”. Also, in the data set on Mus musculus [6], the outcome was Active.

For `Cc1cccc(Cl)c1OCCCCN[C@H]1CC[C@H](O)CC1`, the ED50 (as a rule, the dose that gives a 50% effect, or the effect in half of the subjects) with Mus musculus [8] came to 41.1 mg/kg. Besides, in data set [9], the selectivity ratio is 1.22. The Activity result in the data set on Mus musculus [4] was “Non-Toxic”. Moreover, the result in the data set with Mus musculus [6] was Active. Also, the TD50 – broadly, the 50% point of the dose-response relation for the toxic effect studied – at 1 min in data set [10] amounted to 50 mg/kg.

As for `CC[C@@H](CO)NCCOc1c(C)cccc1C`, the selectivity ratio in data set [9] worked out at 4.55.

For the molecule `Cc1ccc(Cl)c(OCCN2CCC(O)CC2)c1`, the Activity result in the data set with Mus musculus [4] is recorded as “Non-Toxic”; in the data set on Mus musculus [1] it was “Toxic”. The result with Mus musculus [6] was Active.

With `Cc1ccc(Cl)c(OCCCCNC(C)CO)c1` (racemic), the Activity result in the data set on Mus musculus [2] is on record as “Non-Toxic”; in the data set on Mus musculus [4], “Non-Toxic”; in the data set with Mus musculus [1], “Toxic”; with Mus musculus [5], “Non-Toxic”. In the data set with Mus musculus [3], the result was inactive. The outcome in the data set on Mus musculus [6] was Active.

For the molecule `CCC(CO)NCCCCOc1cc(C)ccc1Cl` (racemic), the Activity result in the data set on Mus musculus [2] is on record as “Non-Toxic”; in the data set with Mus musculus [4] it was “Non-Toxic”; in the data set with Mus musculus [1], “Toxic”; in the data set on Mus musculus [5], “Non-Toxic”. The outcome in the data set with Mus musculus [6] was Active.

On to `Cc1cccc(C)c1OCCOCCNCC(O)c1ccccc1` (racemic), for which the Activity entry in the data set with Mus musculus [11], with Mus musculus [4], with Mus musculus [13] and with Mus musculus [14] was “Non-Toxic” in each case. Besides, the ED50 with Mus musculus [8] was determined as 13 mg/kg. In data set [9], the selectivity ratio was 2.76. Also, the result with Mus musculus [12] and with Mus musculus [6] was Active. Further, the TD50 at 1 min in data set [10] was 36 mg/kg.

Turning to `CCC(CO)NCCOCCOc1cc(C)ccc1Cl` (racemic), the figures for the Activity entry in the data set on Mus musculus [1] and in the data set on Mus musculus [5] were “Toxic” and “Non-Toxic”, respectively. For the same molecule, in the data set with Mus musculus [6], the result was Active.

As to `Cc1cccc(C)c1OCCCCNCC(C)O` (racemic), the Activity result in the data set with Mus musculus [15], in the data set with Mus musculus [2] and with Mus musculus [4] was “Non-Toxic” throughout. The ED50 with Mus musculus [8] was 27.1 mg/kg. The selectivity ratio in [9] turned out to be 1.6. Further, the result with Mus musculus [6] was Active. Moreover, the TD50 at 1 min in data set [10] was 43.3 mg/kg.

Consider `Cc1cccc(Cl)c1OCCCCN[C@H]1CCCC[C@@H]1O.Cl` (racemic), for which the Activity entry with Mus musculus [4] and with Mus musculus [1] was “Toxic” in each case.

As to `CCC(O)CNCCOCCOc1cc(Cl)ccc1C` (racemic), the Activity entry is listed as “Non-Toxic” in the data set with Mus musculus [2], “Non-Toxic” with Mus musculus [4] and “Toxic” in the data set with Mus musculus [1]. For the same molecule, the result in the data set with Mus musculus [3] was inactive. Besides, the outcome in the data set with Mus musculus [6] was Active.

In the case of `Cc1cccc(Cl)c1OCCCCNC(C)CO` (racemic), the Activity entry in the data set with Mus musculus [11], in the data set with Mus musculus [4] and with Mus musculus [13] was “Non-Toxic” in each case. Moreover, in the data set on Mus musculus [8], the ED50 worked out at 19.1 mg/kg. Moreover, the selectivity ratio in data set [9] worked out at 2.4. The outcome in the data set on Mus musculus [6] was Active. The TD50 at 1 min in data set [10] was 45.7 mg/kg.

On to `Cc1cccc(C)c1OCC(C)N` (stereo not given) [MEXILETINE], for which the ED50 in the data set on Mus musculus [8] was determined as 20 mg/kg.

For `CC(C)NCC(O)COc1cccc2ccccc12` (stereo not given) [PROPRANOLOL], the ED50 in the data set on Mus musculus [8] came to 15 mg/kg.
